Published values collected from several papers.
Protocols differ between the studies behind these lines.
Cell line: HepG2
Read-out: cell growth or viability

Structure (SMILES)	test	conditions	IC50
O=C(N/N=C/c1cccn1CCN1CCOCC1)Nc1cc2c(Nc3ccc(F)c(Cl)c3)ncnc2cc1O[C@H]1CCOC1	MTT	72 h	1.68 µM
CC(=O)O[C@H]1C(=O)[C@@]2(C)[C@H]([C@H](OC(=O)c3ccccc3)[C@]3(O)C[C@H](OC(=O)[C@H](O)[C@@H](NC(=O)c4ccccc4)c4ccccc4)C(C)=C1C3(C)C)[C@]1(OC(C)=O)CO[C@@H]1C[C@@H]2O	MTT	48 h	4.75 µM
Oc1c(I)cc(I)c2cccnc12	MTT	48 h	80.1 µM
O=[N+]([O-])c1ccc(Cn2cc(Cn3c4ccccc4c4nc5ccccc5nc43)nn2)cc1	MTT	24 h	> 100 µM
Fc1cccc(Cl)c1-c1nc2ccccc2[nH]1	MTT	48 h	> 100 µM
COc1cccc2c1C(=O)c1c(O)c3c(c(O)c1C2=O)C[C@@](O)(C(=O)CO)C[C@@H]3O[C@H]1C[C@H](N)[C@H](O)[C@H](C)O1	SRB		0.37 µM
CC1=C(O)C(=O)C=C2C1=CC=C1[C@@]2(C)CC[C@@]2(C)[C@@H]3C[C@](C)(C(=O)OCCO)CC[C@]3(C)CC[C@]12C	MTT	48 h	0.62 µM
O=Cc1ccc(CO)o1	WST-1	48 h	77.7 µM
Oc1ncnc2cc(Nc3nc(-c4ccc(C(F)(F)F)cc4)cs3)ccc12	MTT		5.91 µM
COC(=O)CN=c1scc(-c2ccccc2)n1-c1ccccc1C	MTT	72 h	79.2 µM
CCN(CC)CCn1cccc1/C=N/NC(=O)Nc1cc2c(Nc3ccc(F)c(Cl)c3)ncnc2cc1OC	MTT	72 h	1.62 µM
Cc1cc(C)cc(NC(=O)NNC(=O)c2ccc(Nc3nccc(-c4ccccn4)n3)cc2)c1	MTT	24 h	20.3 µM
Cc1ccc2nc(-c3cc(Br)ccc3O)[nH]c2c1	MTT	48 h	8.93 µM
CC1=C(O)C(=O)C=C2C1=CC=C1[C@@]2(C)CC[C@@]2(C)[C@@H]3C[C@](C)(C(=O)OCCCCCCCCO)CC[C@]3(C)CC[C@]12C	MTT	48 h	3.3 µM
COc1cc2c(Nc3ccc(NC(=O)c4ccccc4)cc3)ncnc2cc1OCCCN1CCOCC1	MTS	48 h	3.3 µM
Fc1ccc(-c2nc3ccccc3[nH]2)cc1	MTT	48 h	35.8 µM
Cc1cc(=O)oc2ccc(-c3cc(-c4ccc(Br)cc4)nc(N)n3)c(O)c12	MTT	72 h	> 128 µg/mL
CC(=O)Oc1ccc2c(c1)C(C)=CC(C)(C)N2Cc1ccccc1	MTT	72 h	36 µM
Nc1ccc(-c2csc(Nc3ccc4c(O)ncnc4c3)n2)cc1	MTT		15 µM
CCN(CC)CCCn1cccc1/C=N/NC(=O)Nc1cc2c(Nc3ccc(F)c(Cl)c3)ncnc2cc1OC	MTT	72 h	0.22 µM
COc1c(-c2coc3cc4c(cc3c2=O)CC(OC(C)=O)C(C)(C)O4)ccc2c1C=CC(C)(C)O2 (stereo not drawn)	WST-1	72 h	124 µM
COc1cc2ncnc(Nc3ccc(F)c(Cl)c3)c2cc1NC(=O)N/N=C/CN1CCOCC1	MTT	72 h	4.42 µM
Cc1cc(=O)oc2ccc(-c3cc(-c4ccc(Cl)cc4)nc(N)n3)c(O)c12	MTT	72 h	18.1 µg/mL
Cc1ccc2c(Br)cc(Br)c(O)c2n1	MTT	48 h	> 150 µM

Structure (SMILES)	test	conditions	IC50
Cc1cc(C)n(-c2nc(Nc3ccc(Cl)cc3)nc(-n3nc(C)cc3C)n2)n1	MTT	72 h	19.5 µM
COc1cccc(-c2nc3ccccc3n2Cc2ccccc2)c1	MTT		40.7 µM
COc1cc2ncnc(Nc3ccc(F)c(Cl)c3)c2cc1NC(=O)N/N=C/c1cccn1CCN1CCCCC1	MTT	72 h	0.05 µM
CC(C)(C)NC(=O)NNC(=O)c1ccc(Nc2nccc(-c3ccc(Cl)cc3)n2)cc1	MTT		4.48 µM
COc1cccc2c1C(=O)c1c(O)c3c(c(O)c1C2=O)C[C@@](O)(C(=O)CO)C[C@@H]3O[C@H]1C[C@H](N)[C@H](O)[C@H](C)O1	MTT	48 h	0.1 µM
COc1cc2ncnc(Nc3ccc(F)c(Cl)c3)c2cc1NC(=O)N/N=C/c1cccn1CCN1CCOCC1	MTT	72 h	0.03 µM
Oc1cccc(-c2nc3ccccc3[nH]2)c1	MTT	48 h	83 µM
C[C@H]1[C@@H](O)O[C@@H]2O[C@@]3(C)CC[C@H]4[C@H](C)CC[C@@H]1[C@@]24OO3	CCK-8	48 h	> 50 µM
CCCCNC(=O)NNC(=O)c1ccc(Nc2nccc(-c3ccccn3)n2)cc1	MTT	24 h	15.7 µM
CC1=C(O)C(=O)C=C2C1=CC=C1[C@@]2(C)CC[C@@]2(C)[C@@H]3C[C@](C)(C(=O)OCCCCCO)CC[C@]3(C)CC[C@]12C	MTT	48 h	10.1 µM
Cc1ccc2nc(-c3ccc(F)cc3)n(Cc3ccccc3)c2c1	MTT		27.2 µM
C=CCNC1=C2C[C@@H](C)C[C@H](OC)[C@H](O)[C@@H](C)/C=C(\C)[C@H](OC(N)=O)[C@@H](OC)/C=C\C=C(/C)C(=O)NC(=CC1=O)C2=O	MTT		0.086 µM
Oc1c(Br)cc(Br)c2cccnc12	MTT	48 h	> 100 µM
Cc1ccc(-c2ccc(O)cc2)c(C(=C2C=CC(=O)C=C2)c2ccc(O)cc2)c1C#Cc1ccc(O)cc1	MTT	48 h	16.4 µM
CC1=C(O)C(=O)C=C2C1=CC=C1[C@@]2(C)CC[C@@]2(C)[C@@H]3C[C@](C)(C(=O)OCCCBr)CC[C@]3(C)CC[C@]12C	MTT	48 h	1.32 µM
COc1cc(C2Oc3cc([C@H]4Oc5cc(O)cc(O)c5C(=O)[C@@H]4O)ccc3OC2CO)ccc1O (stereo partly drawn)	CCK-8	72 h	24.3 µM
CC(=O)O[C@H]1C(=O)[C@@]2(C)[C@H]([C@H](OC(=O)c3ccccc3)[C@]3(O)C[C@H](OC(=O)[C@H](O)[C@@H](NC(=O)c4ccccc4)c4ccccc4)C(C)=C1C3(C)C)[C@]1(OC(C)=O)CO[C@@H]1C[C@@H]2O			2 µg/mL
O=c1cc(-c2ccc(O)c(O)c2)oc2cc(O)cc(O)c12	WST-1	48 h	15.2 µM
COc1cc2ncnc(Nc3ccc(F)c(Cl)c3)c2cc1NC(=O)N/N=C/c1cccn1CCCN1CCOCC1	MTT	72 h	0.12 µM
CCNC(=O)NNC(=O)c1ccc(Nc2nccc(-c3ccc(Cl)cc3)n2)cc1	MTT	24 h	20.3 µM
Clc1ccc(Cn2c(-c3ccc(Cl)cc3)nc3ccccc32)cc1	MTT		10.1 µM
Nc1ncnc2c1ncn2[C@@H]1O[C@H](CO)[C@@H](O)[C@H]1O	WST-1	48 h	55.1 µM
COc1cc2ncnc(Nc3ccc(F)c(Cl)c3)c2cc1NC(=O)N/N=C/CN1CCCCC1	MTT	72 h	2.06 µM
Oc1ncnc2cc(Nc3nc(-c4ccc(Br)cc4)cs3)ccc12	MTT		9.85 µM
